Reference: ChEMBL document CHEMBL1130383, “Anesthetic activity of novel water-soluble 2 beta-morpholinyl steroids and their modulatory effects at GABAA receptors” (J Med Chem, 1997)

Key:
[1] = biological target: GABA-A receptor; anion channel (Bos taurus) (UniProt P10063+P08220+P20237+P08219+P10064+P22300); assay: Concentration required to potentiate GABA-evoked currents in voltage-clamped bovine chromaffin cells by 300%; format: functional
Summary of the method: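 Adult bovine chromaffin cells, primary culture, recorded 4 h to 2 days after plating. Whole-cell patch clamp, continuous superfusion with 140 mM NaCl, 2.8 mM KCl, 2 mM MgCl2, 1 mM CaCl2, 10 mM HEPES (pH 7.2). CsCl-based pipette solution, room temperature (18–22 °C). Currents filtered at 500 Hz. Steroid concentration enhancing the GABA-evoked response by 300% of control was interpolated; mean ± SEM of N cells.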

[2] = biological target: GABA-A receptor; anion channel; assay: The concentration required to inhibit 50% of binding of [35S]TBPS to Gamma-aminobutyric acid A receptor to rat whole brain membranes.; format: cell membranes
Mus musculus [3] = species on record: Mus musculus; assay: Effect on interval between loss of righting reflex and return to righting reflex (sleep duration) was measured at a dose twice that of hypnotic dose; caused convulsions and was not tested for the sleeping duration; format: functional, organism-based
Mus musculus [4] = assay: Hypnotic dose by observing loss of righting reflex for a minimum period of 30 sec in 50% of treated mice after iv administration; caused convulsions and not tested further; format: functional, organism-based
Mus musculus [5] = assay: Hypnotic dose was determined by observing loss of righting reflex for a minimum period of 30 sec in 50% of treated mice after i.v. administration.; format: functional
Summary of the method: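 Male CFLP mice (25–35 g), tested in the light period. Groups of eight received an i.v. lateral tail vein injection over 10 s (10 mL kg-1) on a μmol/kg dose series, e.g. 2–16, with extra doses added. Vehicle was saline for amine salts; standards were in HPCD/saline, emulsion or saline. HD50 with 95% confidence limits was obtained by probit analysis of the fraction showing LRR ≥30 s.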

[6] = Therapeutic index by the ratio between LD50 to HD50

Compound	POT [1]	IC50 [2]	SD (Mus musculus [3])	HD50 (Mus musculus [4])	HD50 (Mus musculus [5])	selectivity ratio [6]
C[C@]12C[C@H](N3CCOCC3)[C@@H](O)C[C@@H]1CC[C@H]1[C@@H]3CC[C@H](C(=O)CCl)[C@@]3(C)CC(=O)[C@@H]12	1500 nM	9040 nM	Convulsant	Convulsant		
CC(=O)[C@H]1CC[C@H]2[C@@H]3CC[C@H]4C[C@H](O)[C@@H](N5CCSC(C)(C)C5)C[C@]4(C)[C@H]3C(=O)C[C@]12C		209 nM			13.7 µM/kg	16.3
CC(=O)SCC(=O)[C@H]1CC[C@H]2[C@@H]3CC[C@H]4C[C@H](O)[C@@H](N5CCOC(C)(C)C5)C[C@]4(C)[C@H]3CC[C@]12C		32 nM	Convulsant	Convulsant		
CC(=O)[C@H]1CC[C@H]2[C@@H]3CC[C@H]4C[C@H](O)[C@@H](N5CCOCC5)C[C@]4(C)[C@H]3C(=O)C[C@]12C		2560 nM			34.6 µM/kg	4.6
CC(=O)[C@H]1CC[C@H]2[C@@H]3CC[C@H]4C[C@H](O)[C@@H](N5CCO[C@H](C(C)C)C5)C[C@]4(C)[C@H]3C(=O)C[C@]12C		90 nM			3.4 µM/kg	9.9
C[C@]12C[C@H](N3CCOCC3)[C@@H](O)C[C@@H]1CC[C@@H]1[C@@H]2CC[C@]2(C)[C@@H](C(=O)CCl)CC[C@@H]12	150 nM	171 nM			8.5 µM/kg	6.1
CCCC(C)C1(CC)C(=O)NC(=S)NC1=O (stereo not drawn) [THIOPENTAL]	30000 nM	29500 nM			83 µM/kg	3.7
C[C@]12CC[C@@H](O)C[C@@H]1CC[C@@H]1[C@@H]2CC[C@]2(C)[C@@H](C(=O)CO)CC[C@@H]12	300 nM	220 nM			18.5 µM/kg	
CC(=O)OCC(=O)[C@H]1CC[C@H]2[C@@H]3CC[C@H]4C[C@H](O)[C@@H](N5CCOC(C)(C)C5)C[C@]4(C)[C@H]3C(=O)C[C@]12C	1300 nM	951 nM			21.1 µM/kg	
CC1(C)CN([C@H]2C[C@@]3(C)[C@@H](CC[C@H]4[C@@H]5CC[C@H](C(=O)CCl)[C@@]5(C)CC(=O)[C@@H]43)C[C@@H]2O)CCO1	450 nM	206 nM			13.4 µM/kg	
CC[C@@H]1CN([C@H]2C[C@@]3(C)[C@@H](CC[C@H]4[C@@H]5CC[C@H](C(C)=O)[C@@]5(C)CC(=O)[C@@H]43)C[C@@H]2O)CCO1	910 nM	317 nM			8.7 µM/kg	5.8
CC(C)c1cccc(C(C)C)c1O [PROPOFOL]	2000 nM				68 µM/kg	3.5
CC(=O)[C@H]1CC[C@H]2[C@@H]3CC[C@H]4C[C@H](O)[C@@H](N5C[C@@H](C)O[C@@H](C)C5)C[C@]4(C)[C@H]3C(=O)C[C@]12C		3200 nM			14.4 µM/kg	5.8
